# What was measured:
# [1] = Drug uptake in CD-1 mouse superior and inferior colliculus at 70 uCi, iv followed by compound washout by gamma-counting analysis; format: ADME, organism-based; details: in vivo
# How it was run: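 Male CD-1 mice (25–30 g) given [18F]radioligand i.v. into a lateral tail vein (70 µCi, 8000–12000 mCi/µmol, in 0.2 mL saline). Killed by cervical dislocation at various times, three per time point. Brains dissected on ice; regions weighed and gamma-counted with injectate standards. Result as %ID/g.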
# Brain [2] = assay: Drug uptake in CD-1 mouse other brain region at 70 uCi, iv administered 10 mins post naltrindole challenge measured after 90 mins; format: ADME, organism-based; details: in vivo, 1.5 h
# How it was run: (§1)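 Male CD-1 mice (25–30 g). […] Brains removed 90 min later and dissected on ice. Regions weighed and gamma-counted against injectate standards. Result as %ID/g, mean ± SD, n=3; ANOVA versus controls.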
# Cerebellum [3] = assay: Drug uptake in CD-1 mouse cerebellum at 70 uCi, iv administered 10 mins post ondansetron challenge measured after 90 mins; format: ADME, organism-based; details: in vivo, 1.5 h
# How it was run: (§2)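 Male CD-1 mice, n=3. Drug at 2 mg/kg s.c. in saline:DMSO 5:1, with vehicle controls. [18F] radiotracer (70 µCi, SA ~14000 mCi/µmol) given i.v. 10 min later. Regions harvested 90 min after tracer, gamma counted, expressed as %ID/g. Compared by single-factor ANOVA.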
# Brain [4] = assay: Drug uptake in CD-1 mouse other brain region at 70 uCi, iv administered 10 mins post ketanserin challenge measured after 90 mins; format: ADME, organism-based; details: in vivo, 1.5 h; how it was run: as §1
# Hippocampus [5] = assay: Drug uptake in CD-1 mouse hippocampus at 70 uCi, iv administered 10 mins post ondansetron challenge measured after 90 mins; format: ADME, organism-based; details: in vivo, 1.5 h; how it was run: as §2
# Mus musculus [6] = assay: Toxicity in CD-1 mouse assessed as change in behavioral activity at 0.07 mCi, iv after 90 mins in presence of 3-(1,4-Diazabicyclo[3.2.2]nonan-4-yl)-6-fluorodibenzo[b,d]thiophene 5,5-Dioxide; format: organism-based; details: in vivo, 1.5 h
# How it was run: (§3)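 CD-1 mice observed for behavioral and locomotor changes during self-blockade studies. [18F]tracer (0.07 mCi, i.v.) was co-injected with the non-radioactive ligand at 0.3 or 0.2 mg/kg i.v., dissolved in saline at pH 5.5. Brains were harvested at 90 min.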
# Cortex [7] = assay: Drug uptake in CD-1 mouse cortex at 70 uCi, iv administered 10 mins post SCH23390 challenge measured after 90 mins; format: ADME, organism-based; details: in vivo, 1.5 h; how it was run: as §2
# Hippocampus [8] = assay: Drug uptake in CD-1 mouse hippocampus at 70 uCi, iv administered 10 mins post naltrindole challenge measured after 90 mins; format: ADME, organism-based; details: in vivo, 1.5 h; how it was run: as §2
# Cerebellum [9] = assay: Drug uptake in CD-1 mouse cerebellum at 70 uCi, iv administered 10 mins post spiperone challenge measured after 90 mins; format: ADME, organism-based; details: in vivo, 1.5 h; how it was run: as §2
# Cortex [10] = assay: Drug uptake in CD-1 mouse cortex at 70 uCi, iv administered 10 mins post naltrindole challenge measured after 90 mins; format: ADME, organism-based; details: in vivo, 1.5 h; how it was run: as §2
# Nucleic Acid [11] = assay: Ratio of drug uptake from cortex to cerebellum in CD-1 mouse after 90 mins; format: ADME, tissue-based; details: 1.5 h
# Brain [12] = assay: Drug uptake in CD-1 mouse other brain region at 70 uCi, iv after 90 mins in presence of cytisine; format: ADME, organism-based; details: in vivo, 1.5 h
# Cerebellum [13] = assay: Drug uptake in CD-1 mouse cerebellum at 70 uCi, iv after 90 mins in presence of nicotine; format: ADME, organism-based; details: in vivo, 1.5 h
# How it was run: (§4)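 Male CD-1 mice, n=3. […] [18F] radiotracer (70 µCi, SA ~14000 mCi/µmol) given i.v. 5 min later. Regions harvested at 90 min, gamma counted, expressed as %ID/g.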
# Thalamus = assay: Drug uptake in CD-1 mouse thalamus at 0.07 mCi, iv after 90 mins co-administered with SSR180711; format: ADME, organism-based; details: in vivo, 1.5 h
# How it was run: (§5)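 Male CD-1 mice. [18F]tracer (0.07 mCi, SA 7900 mCi/µmol, 0.2 mL) co-injected i.v. with blocker at 0 (vehicle), 0.02, 0.2, 1 or 3 mg/kg. Blocker dissolved in saline:alcohol 9:1, pH 5.5. Brain regions harvested at 90 min and gamma-counted. %ID/g, mean ± SD, n=3 per dose; ANOVA versus controls.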
# Brain [14] = assay: Drug uptake in CD-1 mouse other brain region at 70 uCi, iv administered 10 mins post SCH23390 challenge measured after 90 mins; format: ADME, organism-based; details: in vivo, 1.5 h; how it was run: as §2
# Hippocampus [15] = assay: Drug uptake in CD-1 mouse hippocampus at 70 uCi, iv after 90 mins in presence of cytisine; format: ADME, organism-based; details: in vivo, 1.5 h; how it was run: as §4
# Brain [16] = assay: Drug uptake in CD-1 mouse other brain regions at 70 uCi, iv after 90 mins in presence of nicotine; format: ADME, organism-based; details: in vivo, 1.5 h
# Brain [17] = assay: Drug uptake in CD-1 mouse other brain region at 70 uCi, iv administered 10 mins post ondansetron challenge measured after 90 mins; format: ADME, organism-based; details: in vivo, 1.5 h; how it was run: as §1
# [18] = Drug uptake in CD-1 mouse superior and inferior colliculus at 70 uCi, iv administered 10 mins post spiperone challenge measured after 90 mins; format: ADME, organism-based; details: in vivo, 1.5 h; how it was run: as §1
# Mus musculus [19] = assay: Toxicity in CD-1 mouse assessed as change in locomotor activity at 0.07 mCi, iv after 90 mins in presence of 3-(1,4-Diazabicyclo[3.2.2]nonan-4-yl)-6-fluorodibenzo[b,d]thiophene 5,5-Dioxide; format: organism-based; details: in vivo, 1.5 h; how it was run: as §3
# Striatum = assay: Drug uptake in CD-1 mouse striatum at 0.07 mCi, iv after 90 mins co-administered with SSR180711; format: ADME, organism-based; details: in vivo, 1.5 h; how it was run: as §5
# Hippocampus [20] = assay: Drug uptake in CD-1 mouse hippocampus at 70 uCi, iv followed by compound washout by gamma-counting analysis; format: ADME, organism-based; details: in vivo
# How it was run: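 Male CD-1 mice (25–30 g), three per time point. [18F] radiotracer (70 µCi, SA 8000–12000 mCi/µmol, in 0.2 mL saline) given by tail vein. Killed at several times up to 90 min. Dissected regions weighed and gamma counted against injectate standards, giving %ID/g.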
# Nucleic Acid [21] = assay: Ratio of drug uptake from hippocampus to cerebellum in CD-1 mouse after 90 mins; format: ADME, nucleic-acid assay; details: 1.5 h
# Cerebellum [22] = assay: Drug uptake in CD-1 mouse cerebellum at 70 uCi, iv administered 10 mins post SCH23390 challenge measured after 90 mins; format: ADME, organism-based; details: in vivo, 1.5 h; how it was run: as §2
# Cerebellum [23] = assay: Drug uptake in CD-1 mouse cerebellum at 0.07 mCi, iv after 90 mins in presence of 3-(1,4-Diazabicyclo[3.2.2]nonan-4-yl)-6-fluorodibenzo[b,d]thiophene 5,5-Dioxide; format: ADME, organism-based; details: in vivo, 1.5 h
# How it was run: (§6)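 Male CD-1 mice, n=3. [18F] radiotracer (70 µCi, 0.2 mL) given i.v. together with unlabeled blocker in saline pH 5.5. Brain regions dissected at 90 min, gamma counted, expressed as %ID/g.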
# Hippocampus [24] = assay: Drug uptake in CD-1 mouse hippocampus at 0.07 mCi, iv after 90 mins relative to drug uptake in CD-1 mouse cerebellum; format: ADME, organism-based; details: in vivo, 1.5 h
# [25] = Drug uptake in CD-1 mouse superior and inferior colliculus at 70 uCi, iv after 90 mins in presence of cytisine; format: ADME, organism-based; details: in vivo, 1.5 h
# Cerebellum [26] = assay: Drug uptake in CD-1 mouse cerebellum at 0.07 mCi, iv after 90 mins in presence of 7-(1,4-Diazabicyclo[3.2.2]nonan-4-yl)-2-fluorodibenzo[b,d]-thiophene 5,5-Dioxide; format: ADME, organism-based; details: in vivo, 1.5 h; how it was run: as §6
# [27] = Drug uptake in CD-1 mouse superior and inferior colliculus at 0.07 mCi, iv after 90 mins co-administered with SSR180711; format: ADME, organism-based; details: in vivo, 1.5 h; how it was run: as §5
compound,measurement,setting,value
O=S1(=O)c2cc(N3CCN4CCC3CC4)ccc2-c2cccc([18F])c21,Drug uptake,[1],Active
same,Drug uptake,Brain [2],Active
same,Drug uptake,Cerebellum [3],Active
same,Drug uptake,Brain [4],Active
same,Drug uptake,Hippocampus [5],Active
same,Activity,Mus musculus [6],Non-toxic
same,Drug uptake,Cortex [7],Active
same,Drug uptake,Hippocampus [8],Active
same,Drug uptake,Cerebellum [9],Active
same,Drug uptake,Cortex [10],Active
same,Ratio,Nucleic Acid [11],5.3
same,Drug uptake,Brain [12],Not Active
same,Drug uptake,Cerebellum [13],Active
same,Drug uptake,Thalamus,Not Active
same,Drug uptake,Brain [14],Active
same,Drug uptake,Hippocampus [15],Not Active
same,Drug uptake,Brain [16],Not Active
same,Drug uptake,Brain [17],Active
same,Drug uptake,[18],Active
same,Activity,Mus musculus [19],Non-toxic
same,Drug uptake,Striatum,Not Active
same,Drug uptake,Hippocampus [20],Active
same,Ratio,Nucleic Acid [21],5.5
same,Drug uptake,Cerebellum [22],Active
same,Drug uptake,Cerebellum [23],Active
same,Drug uptake,Hippocampus [24],94%
same,Drug uptake,[25],Not Active
same,Drug uptake,Cerebellum [26],Active
same,Drug uptake,[27],Not Active
